Measured values: ChEMBL document CHEMBL5705906 (Nat Commun, 2017)
Activity calls are given as the source filed them.

Tests used:
[1] = test system: NCI-H460; assay: Anticancer activity against KRAS-mutated human NCI-H460 cells assessed as reduction in cell viability at 1 to 10000 nM incubated for 72 hrs by CellTiter-Glo assay; format: functional, cell-based; details: dose 1-10000 nM
[2] = test system: MGH121; assay: Anti-tumor activity against human MGH121 cells expressing EGFR-C797S/T790M/del19 mutant xenografted in SCID-beige mouse assessed as tumor shrinkage at 75 mg/kg, po administered for 40 days and measured twice weekly; format: functional, organism-based; details: time 40.0 day
Outline: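 MGH121-res2 cells (EGFR-C797S/T790M/del19) implanted s.c. in SCID-beige mice. Randomized at mean tumour ~200 mm³. […] Tumour volume 0.5×length×width² and body weight measured twice weekly. N = 6, mean ± s.d. Mann-Whitney U test on day 42.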

[3] = test system: BaF3; details: Mus musculus, dose 30-1000 nM, time 6.0 hrs

COc1cc(N2CCC(N3CCN(C)CC3)CC2)ccc1Nc1ncc(Cl)c(Nc2ccccc2P(C)(C)=O)n1 [BRIGATINIB]
active: Activity [1] | Activity [2] | inhibition [3]
